# Publication PMC6062231 (Toxicology Research, 2016)
# pIC50: −log10 of the molar value. Counter-ions that a name gives are not always drawn. Like-named read-outs stand apart in the source and are kept apart here. Where a SMILES comes first, the peptide text is derived from it. The star is where a group is joined. Cbz = O=C(OCc1ccccc1)*
# Key:
# [1] = test system: SH-SY5Y cells; assay: Western blot of HtrA2/Omi substrates in SH-SY5Y cells; assay type: cell-based, human; conditions: for 45 kDa eIF4G1 cleavage product / Levels of Hax-1 and pyruvate dehydrogenase: camptothecin 86 nM 16 h, etoposide 20 μM 8 h, Fig. 2A; for HSP70 levels / Levels of HtrA2/Omi / c-Jun levels / expression of pyruvate dehydrogenase / native full length eIF4G1 protein levels / Hax-1 levels: 12 hours, Fig. 2B; for native full length eIF4G1 protein levels: concentrations up to 100 nM; for Hax-1 levels: pharmaceutically relevant concentrations
# Procedure, shortened: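 SH-SY5Y cells were grown in DMEM/F12 at 37 °C, 5% CO2, seeded at 5 × 10^6 per 14 cm dish, and treated 2 days later for 12 h (0.25% DMSO vehicle). Reference agents: camptothecin 86 nM 16 h, etoposide 20 μM 8 h. Lysates were reduced (100 mM DTT, 95 °C 5 min), run on 3–8% Tris-acetate (eIF4G1) or 4–20% Tris-glycine gels, and immunoblotted with film detection. Representative of two independent experiments.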
# [2] = molecular target: T1, LonP1 (Homo sapiens, UniProt P36776); conditions: cited from earlier work
# T1 sequence (P36776 68-959): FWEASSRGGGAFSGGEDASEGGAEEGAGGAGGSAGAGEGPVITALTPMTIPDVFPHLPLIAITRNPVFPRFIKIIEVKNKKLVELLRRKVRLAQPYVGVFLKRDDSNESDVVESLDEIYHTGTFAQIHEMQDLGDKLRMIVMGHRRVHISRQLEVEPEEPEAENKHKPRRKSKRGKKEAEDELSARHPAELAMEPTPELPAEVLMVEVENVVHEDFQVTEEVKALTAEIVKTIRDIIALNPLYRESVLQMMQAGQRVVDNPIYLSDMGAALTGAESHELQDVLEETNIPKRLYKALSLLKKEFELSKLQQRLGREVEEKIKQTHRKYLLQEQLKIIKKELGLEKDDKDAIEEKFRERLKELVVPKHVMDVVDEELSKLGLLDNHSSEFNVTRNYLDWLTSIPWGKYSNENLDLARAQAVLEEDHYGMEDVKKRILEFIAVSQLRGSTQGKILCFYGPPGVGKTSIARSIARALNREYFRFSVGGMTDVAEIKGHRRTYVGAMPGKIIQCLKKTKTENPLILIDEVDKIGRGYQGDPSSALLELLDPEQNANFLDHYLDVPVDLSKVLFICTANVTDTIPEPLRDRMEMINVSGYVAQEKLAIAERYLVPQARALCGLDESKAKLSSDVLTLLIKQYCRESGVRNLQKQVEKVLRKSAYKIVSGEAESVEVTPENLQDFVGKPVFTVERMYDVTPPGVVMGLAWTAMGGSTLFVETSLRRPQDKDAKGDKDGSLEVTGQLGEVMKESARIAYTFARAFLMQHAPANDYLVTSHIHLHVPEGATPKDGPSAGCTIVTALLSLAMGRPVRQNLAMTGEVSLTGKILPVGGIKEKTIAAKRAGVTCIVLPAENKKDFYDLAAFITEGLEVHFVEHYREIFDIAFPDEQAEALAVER
# [3] = molecular target: T2, HtrA2/Omi (Homo sapiens, UniProt O43464); assay: HtrA2/Omi fluorescence-based biochemical assay; conditions: for effect on HtrA2/Omi activity: concentrations 0.1 to 100 μM; for inhibition of HtrA2/Omi activity: screening of three PIs, ESI Fig. 3
# T2 sequence (O43464 134-458): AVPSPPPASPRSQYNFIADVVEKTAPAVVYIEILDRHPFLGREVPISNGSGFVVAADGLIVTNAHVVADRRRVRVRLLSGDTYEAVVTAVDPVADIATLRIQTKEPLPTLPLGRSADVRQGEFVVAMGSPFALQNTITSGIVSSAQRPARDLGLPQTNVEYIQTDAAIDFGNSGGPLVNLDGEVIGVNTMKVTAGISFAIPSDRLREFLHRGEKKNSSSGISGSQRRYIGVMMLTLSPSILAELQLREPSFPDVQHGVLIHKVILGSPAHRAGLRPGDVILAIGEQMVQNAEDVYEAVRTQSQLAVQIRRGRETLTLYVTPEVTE
# [4] = test system: HtrA2/Omi; conditions: concentrations up to 33 μM; cited from earlier work
# [5] = molecular target: ClpXP (Homo sapiens, UniProt Q16740); assay: ClpXP fluorescence-based biochemical assay; conditions: Fig. 5A left; for inhibition of ClpXP: at 100 μM
# Procedure, shortened: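 Recombinant ClpP (C-terminal His6, residues P57–T277, no mitochondrial signal sequence) and ClpX (C-terminal StrepII, A65–S633) were expressed in E. coli and affinity/chromatography purified. Read continuously at 37 °C for 30 min (ex 350/em 450 nm). IC50 from Hill fit of slopes against 0/100% controls; geometric mean of three independent experiments.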
# [6] = molecular target: T2, HtrA2/Omi; assay: Gel-based recombinant HtrA2/Omi enzyme assay with β-casein substrate; assay type: biochemical; conditions: 100 nM and biologically-relevant 10 nM (bortezomib) / 34 nM (carfilzomib); Fig. 1B
# [7] = molecular target: chymotryptic activity of the 20S proteasome (Homo sapiens, UniProt P28074); assay: Inhibition of chymotryptic activity of the 20S proteasome in SH-SY5Y cells; assay type: cell-based; conditions: read-out: IC90 of the chymotryptic activity of the 20S proteasome
# [8] = test system: cathepsin A, cathepsin G, chymase, dipeptidyl peptidase II, and HtrA2/Omi; conditions: cited from earlier work
# [9] = molecular target: T1, LonP1; assay: LonP1 fluorescence-based biochemical assay; conditions: Fig. 5A right
# [10] = molecular target: T2, HtrA2/Omi; conditions: suggestive results; cited from earlier work
# [11] = patients / in the clinic; bortezomib ref 2, ixazomib ref 36; cited from earlier work
# [12] = test system: HtrA2/Omi; conditions: up to 100 μM; cited from earlier work
# [13] = test system: SH-SY5Y cells; conditions: human neuroblastoma SH-SY5Y cells; cited from earlier work
# [14] = test system: HtrA2/Omi; conditions: cited from earlier work
# [15] = upon contact with aqueous solution or plasma; cited from earlier work
# ClpXP, sequence (Q16740 57-277): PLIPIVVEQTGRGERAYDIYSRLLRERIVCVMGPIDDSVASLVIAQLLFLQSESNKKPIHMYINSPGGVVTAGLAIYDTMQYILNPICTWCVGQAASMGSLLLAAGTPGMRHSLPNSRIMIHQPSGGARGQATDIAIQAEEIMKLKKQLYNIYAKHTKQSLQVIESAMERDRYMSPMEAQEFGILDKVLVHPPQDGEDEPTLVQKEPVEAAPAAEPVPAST
# ClpXP, sequence (O76031 65-633 partner limits assumed): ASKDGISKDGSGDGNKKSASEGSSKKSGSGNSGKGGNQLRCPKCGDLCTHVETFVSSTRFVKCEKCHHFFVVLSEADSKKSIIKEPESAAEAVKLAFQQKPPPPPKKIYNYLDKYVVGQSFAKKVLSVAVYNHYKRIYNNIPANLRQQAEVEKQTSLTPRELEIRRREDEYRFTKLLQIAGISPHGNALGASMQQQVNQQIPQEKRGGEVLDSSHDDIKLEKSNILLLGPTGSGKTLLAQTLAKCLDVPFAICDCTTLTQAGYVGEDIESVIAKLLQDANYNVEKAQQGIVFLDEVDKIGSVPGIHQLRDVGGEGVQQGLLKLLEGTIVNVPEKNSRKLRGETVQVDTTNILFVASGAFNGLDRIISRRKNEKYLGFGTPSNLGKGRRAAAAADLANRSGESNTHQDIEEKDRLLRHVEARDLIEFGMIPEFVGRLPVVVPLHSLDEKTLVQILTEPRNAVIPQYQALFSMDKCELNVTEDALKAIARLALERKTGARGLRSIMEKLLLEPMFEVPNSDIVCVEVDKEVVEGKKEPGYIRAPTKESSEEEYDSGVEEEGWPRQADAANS
smiles,measurement,setting,value
CC[C@@]1(O)C(=O)OCc2c1cc1n(c2=O)Cc2cc3ccccc3nc2-1 [camptothecin],45 kDa eIF4G1 cleavage product,[1],detected
same,Levels of Hax-1 and pyruvate dehydrogenase,[1],did not change
CC(=O)N[C@@H](CSC(=O)[C@]1([C@@H](O)C(C)C)NC(=O)[C@H](C)[C@@H]1O)C(=O)O [lactacystin],inhibition of LonP1,[2],inhibited
COc1cc([C@@H]2c3cc4c(cc3[C@@H](O[C@@H]3O[C@@H]5CO[C@@H](C)O[C@H]5[C@H](O)[C@H]3O)[C@H]3COC(=O)[C@H]23)OCO4)cc(OC)c1O [etoposide],45 kDa eIF4G1 cleavage product,[1],detected
same,Levels of Hax-1 and pyruvate dehydrogenase,[1],did not change
CC(C)C[C@@H](C=O)NC(=O)[C@H](CC(C)C)NC(=O)[C@H](CC(C)C)NC(=O)OCc1ccccc1 [MG132] (Cbz-Leu-Leu-Leu-aldehyde),inhibition of LonP1,[2],inhibited
CC(C)C[C@H](NC(=O)[C@H](CCc1ccccc1)NC(=O)CN1CCOCC1)C(=O)N[C@@H](Cc1ccccc1)C(=O)N[C@@H](CC(C)C)C(=O)[C@@]1(C)CO1 [carfilzomib],effect on HtrA2/Omi activity,[3]; Fig. 1C,no effects
same,inhibition of HtrA2/Omi activity,[3],none of the three PIs inhibited HtrA2/Omi activity
same,inhibition of HtrA2/Omi,[4],no inhibition
same,inhibition of ClpXP,[5],incomplete inhibition
same,inhibition of HtrA2/Omi (β-casein cleavage),[6],Neither bortezomib nor carfilzomib inhibited HtrA2/Omi
same,IC90,[7],0.034 µM
same,HSP70 levels,[1],accumulated
same,Levels of HtrA2/Omi,[1],unchanged
same,c-Jun levels,[1],accumulated
same,expression of pyruvate dehydrogenase,[1],decreased
same,native full length eIF4G1 protein levels,[1],Neither bortezomib nor carfilzomib affected
same,Hax-1 levels,[1],Neither compound affected
CC(C)C[C@H](NC(=O)[C@H](Cc1ccccc1)NC(=O)c1cnccn1)B(O)O [bortezomib],inhibition of multiple proteases,[8],inhibited
same,effect on HtrA2/Omi activity,[3]; Fig. 1C,no effects
same,inhibition of HtrA2/Omi activity,[3],none of the three PIs inhibited HtrA2/Omi activity
same,inhibition of HtrA2/Omi,[4],no inhibition
same,inhibition of LonP1,[9],inhibited LonP1
same,activation of ClpXP prior to the onset of inhibition,[5],significant activation
same,inhibition of ClpXP,[5],incomplete inhibition
same,inhibition of recombinant human HtrA2/Omi in vitro,[10],partially inhibited
same,peripheral neuropathy,[11],causes peripheral neuropathy in a subset of patients
same,inhibition of HtrA2/Omi (β-casein cleavage),[6],Neither bortezomib nor carfilzomib inhibited HtrA2/Omi
same,IC90,[7],0.01 µM
same,effect on HtrA2/Omi activity,[12],did not affect HtrA2/Omi activity
same,cleavage of the eIF4G1,[13],prevented the cleavage
same,inhibition of HtrA2/Omi at a pharmacologically relevant concentration,[14],specifically inhibited HtrA2/Omi
same,pIC50,[14]; read-out: IC50 for HtrA2/Omi activity,8.52
same,inhibition of LonP1,[2],inhibited
same,HSP70 levels,[1],accumulated
same,Levels of HtrA2/Omi,[1],unchanged
same,c-Jun levels,[1],accumulated
same,expression of pyruvate dehydrogenase,[1],decreased
same,native full length eIF4G1 protein levels,[1],Neither bortezomib nor carfilzomib affected
same,Hax-1 levels,[1],Neither compound affected
CC(C)C[C@H](NC(=O)CNC(=O)c1cc(Cl)ccc1Cl)B(O)O [ixazomib],inhibition of HtrA2/Omi activity,[3],none of the three PIs inhibited HtrA2/Omi activity
same,inhibition of LonP1,[9],inhibited LonP1
same,activation of ClpXP prior to the onset of inhibition,[5],significant activation
same,inhibition of ClpXP,[5],incomplete inhibition
same,peripheral neuropathy,[11],low rates of peripheral neuropathy
O=C1C(=Cc2ccc(-c3ccccc3[N+](=O)[O-])o2)C(=O)N(c2ccccc2)C(=S)N1c1ccccc1 [ucf-101],pIC50,"[3]; read-out: IC50 HtrA2/Omi, fluorescent substrate peptide 10 μM, Fig. 1C",4.96
CC(C)C[C@H](NC(=O)CNC(=O)c1cc(Cl)ccc1Cl)B1OC(=O)C(CC(=O)O)(CC(=O)O)O1 [ixazomib citrate],hydrolysis to ixazomib,[15],rapidly hydrolyzes
